This excerpt belongs to a sample that is enriched for hits.
CHOP inhibitor: inhibitors of CHOP induction in ER stress response; CHO-K1 CHOP-promoter luciferase, tunicamycin-induced, 15-18 h; inhibition, % at 10 µM; 220,000 compounds, 3.8% hits; AID 2732;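 active = compounds that reduced the stress-induced luciferase reporter signal by more than about 70% of percent inhibition, limit read from the data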;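 also: 0% = tunicamycin plus vehicle and 100% = wells without tunicamycin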
UPR XBP1 act: adaptive UPR (XBP1) activation; CHO-XBP1 luciferase reporter, IRE1-XBP1 UPR activation, luminescence; percent of tunicamycin response, DMSO as zero; activation, % at 20 µM; 330,000 compounds, 0.33% hits; AID 463104;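 active = versus positive control, 20 µM dose yields 30% or more activation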;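 also: 100% = tunicamycin at 10 µg/mL and 0% = DMSO only wells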
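Material: CHO-XBP1 cells stably carrying IRE1-XBP1-driven luciferase reporter / Amount: 1000 cells per well / Compound: 20 µM, 1% DMSO / Times: 6 h treatment, 37 °C / Detection: luciferase luminescence / Measure: % activation of reporter signal versus tunicamycin and DMSO controls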
Jurkat NFkB inh: inhibitors of the PMA/ionomycin-induced NF-kB reporter in Jurkat cells | PMA/ionomycin-induced NF-kB luciferase reporter, luminescence | AID 435003 | 330,000 compounds, 0.53% hits | inhibition, % at 4 µM; in the data active = inhibition above about 50%
UPR CHOP act: apoptotic UPR (CHOP) activation; activation, % at 10 µM; CHO-CHOP luciferase reporter, luminescence; percent of tunicamycin response over DMSO baseline; 330,000 compounds, 0.34% hits; AID 449763;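 active = at 10 µM dose, activation of 40% or more, normalized to positive control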;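 also: 100% = tunicamycin at 10 µg/mL and 0% = DMSO alone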
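Material: CHO-CHOP cells, stable luciferase reporter of PERK-eIF2a-CHOP signalling; quantity: 500 reporter cells seeded per well; buffer or medium: F12 medium containing 10% fetal bovine serum; compound: one dose, 10 µM in 0.5% DMSO; incubation: 6 h compound treatment, 37 °C; measured by: Steady-Glo luciferase luminescence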
697 NFkB inh: inhibitors of the PMA/ionomycin-induced NF-kB reporter in 697 B cells; 697 B-cell NF-kB luciferase reporter, 16 h; inhibition, % at 4 µM; 330,000 compounds, 0.33% hits; AID 435022; in the data active = inhibition above about 35%
697 NFkB conf: inhibitors of the PMA/ionomycin-induced NF-kB reporter in 697 B cells, retest. 697 B-cell NF-kB luciferase, 16 h. shares compounds with 697 NFkB inh. 2,000 compounds, 35% hits. inhibition, % at 4 µM; in the data active = inhibition mostly above about 28%, no sharp cut-off; inactive = mostly below about 22%
CHOP UPR conf: confirmation of apoptotic unfolded protein response (CHOP) activators. shares compounds with UPR CHOP act. CHO-CHOP cells, CHOP-luciferase reporter luminescence; percent of tunicamycin response, DMSO as zero. activation, % at 10 µM. 1,000 compounds, 64% hits; in the data active = activation above about 33%;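 also: 0% = DMSO wells and 100% = tunicamycin 10 µg/mL wells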
* = called active by the depositor; i = inactive; x = no result given.

SMILES | CHOP inhibitor | UPR XBP1 act | Jurkat NFkB inh | UPR CHOP act | 697 NFkB inh | CHOP UPR conf | others
Cc1cc(C)cc(N2C(=O)NC(=O)/C(=C\c3cccn3-c3ccccc3)C2=O)c1 | 52 | -4 | 10 | 189* | 53* | 333* | 697 NFkB conf=61*
C=CCN1CC[C@]23CCCCC2[C@H]1Cc1ccc(O)cc13 (some centres not stated) | -3 | x | x | x | x | x
O=C1NC(=O)N(CCc2ccc(F)cc2)C(=O)/C1=C/c1ccco1 | -23 | 5 | -1 | -1 | -3 | x
CCn1c(O)c(N=Nc2cccc(S(=O)(=O)N3CCOCC3)c2)c(=O)n(CC)c1=S | 13 | -1 | -1 | 41* | 6 | 5
COc1ccc(N2C(=O)/C(=C/C=C/c3ccccc3[N+](=O)[O-])C(=O)NC2=S)cc1 | -143 | -7 | 18 | 355* | 8 | 90*
O=c1nc(/C=C/c2ccc(Cl)cc2Cl)cc(C(F)(F)F)[nH]1 | x | 1 | -2 | 1 | -21 | x
NC(=O)COc1c(F)cc(SCCNS(=O)(=O)c2ccccc2)cc1F | -11 | x | x | x | x | x
COc1cccc(-c2nn(CCC#N)cc2C(=O)Nc2ccccc2Cl)c1 | x | -3 | 27 | 5 | 1 | x
CN(C)P(=O)(C(Cl)=C(N1CCCCC1)N1CCCCC1)N(C)C | -8 | -1 | -17 | -1 | 41* | x | 697 NFkB conf=23
C=CCn1c(O)c(C(CC)=NC(C)c2ccccc2)c(=O)[nH]c1=O (configuration not stated) | 38 | 0 | -8 | -1 | 61* | x | 697 NFkB conf=39*
CC(C)c1ccc(N2C(=O)NC(=O)/C(=C\C=C\c3ccco3)C2=O)cc1 | 104* | -5 | 5 | 250* | -20 | 254*
Cc1ccc(N)c(C(=O)c2ccccc2)c1 | -3 | -1 | -9 | 0 | 14 | x
CCCCCn1c(=O)c(C(=O)Nc2ncccc2C)c(O)c2ccccc21 | x | 36* | 2 | 46* | -23 | 24
COc1ccc(-n2nc(C(F)(F)F)cc2-c2ccc(Cl)cc2)cc1 | -8 | x | x | x | x | x
COc1cc(/C=C/[N+](=O)[O-])ccc1O | 63 | -3 | 4 | 189* | -2 | 54*
CN(CCc1ccccc1)Cc1c[nH]c2ccccc12 | x | 5 | 3 | 88* | -13 | 20
O=c1[nH]c(=S)n(C2CC2)c(O)c1C=Nc1cccc(C(F)(F)F)c1 | 95* | 23 | 16 | 46* | 6 | 36*
NCC#Cc1ccccc1 | 5 | x | x | x | x | x
O=C(c1cccn2c(=O)c3cc(Br)ccc3nc12)N1CCC2(CC1)OCCO2 | 6 | 0 | -5 | 9 | 3 | x
C#C[C@]1(O)CCC2C3C(CC[C@@]21C)[C@@]1(C)CC[C@@H](O)CC1=C[C@H]3O (some centres not stated) | x | -2 | -10 | 1 | 5 | x
c1ccc2c(N3CCNCC3)nsc2c1 | 13 | -2 | -17 | 0 | -3 | x
Cc1c(C(=O)c2cccc3ccccc23)c2cccc3c2n1[C@H](CN1CCOCC1)CO3 | -95 | 29 | -11 | 58* | 10 | 40*
N=c1c2c(n(Cc3ccc(Cl)cc3Cl)c3c1CCC3)CCCC2 | x | -2 | 30 | 0 | 68* | x | 697 NFkB conf=33*
CCCCn1c(O)c(C(CC)=NC(C)c2ccccc2)c(=O)[nH]c1=O (configuration not stated) | 81* | 3 | 6 | -2 | 17 | x
N[C@H](CCCCCP(=O)(O)O)C(=O)O | -4 | x | x | x | x | x
CCOC(=O)C(NC(=O)C(Cc1ccc(N(CCCl)CCCl)cc1)NC(C)=O)C(C)C (configuration not stated) | 9 | 1 | -10 | -1 | -1 | x
CC(=Nc1ccc(F)cc1)c1c(O)n(C)c(=O)[nH]c1=O | x | -2 | -4 | 2 | -5 | x
CC1CCCCC1NC(=O)CNC(=S)N1CC2CC(C1)c1cccc(=O)n1C2 (configuration not stated) | x | -4 | 3 | 1 | 5 | x
